According to ChEMBL document CHEMBL1148276, “Oral bioavailability of a new class of micro-opioid receptor agonists containing 3,6-bis[Dmt-NH(CH(2))(n)]-2(1H)-pyrazinone with central-mediated analgesia” (J Med Chem, 2004):

Legend:
Mu-type opioid receptor [1] = target: Mu-type opioid receptor (Rattus norvegicus, UniProt P33535); experiment: Compound was tested for binding affinity towards Opioid receptor mu 1 by displacing [3H]DAGO radioligand in rat brain P2 synaptosomes membranes.; type: cell membranes
[2] = test system: Opioid receptors; mu & delta; experiment: Selectivity ratio of Ki of delta-opioid receptor to mu-opioid receptor; type: protein assay
Method in brief: (§1)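 Competition binding at equilibrium (2.5 h, 22 °C) on rat brain P2 synaptosomal membranes, preincubated to strip endogenous opioids, washed with protease inhibitor, stored in 20% glycerol at -80 °C; [3H]DAMGO (μ) or [3H]DPDPE (δ); nonspecific binding with 2 μM unlabeled peptide; GF/C filtration; Ki by Cheng-Prusoff, duplicates, 5-8 doses, 3-5 preparations.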

[3] = target: Delta-type opioid receptor (Rattus norvegicus, UniProt P33533); experiment: Compound was tested for binding affinity towards opioid receptor delta 1 by displacing [3H]DPDPE radioligand in rat brain P2 synaptosomes membranes.; type: cell membranes; method in brief: as §1
Mu-type opioid receptor [4] = target: Mu-type opioid receptor (Cavia porcellus, UniProt P97266); experiment: Compound was tested for Opioid receptor mu 1 agonism in isolated tissues from guinea pig ileum; type: functional, tissue-based
[5] = target: Delta-type opioid receptor (Mus musculus, UniProt P32300); experiment: Compound was tested for opioid receptor delta 1 agonism or antagonism in mouse vas deferens; type: functional, tissue-based
Mus musculus [6] = experiment: Potency relative to morphine in hot plate test in mice, subcutaneously; type: functional
Mus musculus [7] = experiment: Potency relative to morphine in tail flick test in mice, subcutaneously; type: functional
Method in brief: (§2)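 Male Swiss-Webster mice (20-25 g); radiant-heat tail-flick, baseline 2-3 s, cutoff 8 s; dosing icv or sc in saline pH 7, po in water; readings from 10, 15 or 30 min respectively until return to baseline; AUC of latency vs time, 5-7 mice per point; relative potency from doses giving analgesia equivalent to morphine.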

Mus musculus [8] = organism: Mus musculus; experiment: Potency relative to morphine in tail flick test in mice, perorally; type: functional; method in brief: as §2
Mus musculus [9] = organism: Mus musculus; experiment: Potency relative to morphine in hot plate test in mice, perorally; Vale ranges from 0.16-0.24; type: functional
Mus musculus [10] = experiment: Potency relative to morphine in hot plate test in mice, intracerebroventricularly; Vale ranges from 18-21; type: functional
Mus musculus [11] = experiment: Potency relative to morphine in tail flick test in mice, intracerebroventricularly; Vale ranges from 50-63; type: functional; method in brief: as §2

Delta-type opioid receptor (Mus musculus, UniProt P32300), sequence (P32300 whole entry): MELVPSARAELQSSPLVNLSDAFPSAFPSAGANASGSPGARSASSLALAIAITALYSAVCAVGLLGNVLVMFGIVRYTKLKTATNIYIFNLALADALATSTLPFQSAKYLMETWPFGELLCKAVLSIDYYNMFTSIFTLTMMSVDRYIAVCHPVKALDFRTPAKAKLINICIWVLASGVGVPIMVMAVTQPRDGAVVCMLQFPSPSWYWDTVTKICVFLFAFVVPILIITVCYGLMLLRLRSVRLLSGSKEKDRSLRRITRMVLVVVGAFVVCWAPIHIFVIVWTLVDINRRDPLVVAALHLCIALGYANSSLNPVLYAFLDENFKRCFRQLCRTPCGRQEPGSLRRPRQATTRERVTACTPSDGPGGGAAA
Mu-type opioid receptor (Rattus norvegicus, UniProt P33535), sequence (P33535 whole entry): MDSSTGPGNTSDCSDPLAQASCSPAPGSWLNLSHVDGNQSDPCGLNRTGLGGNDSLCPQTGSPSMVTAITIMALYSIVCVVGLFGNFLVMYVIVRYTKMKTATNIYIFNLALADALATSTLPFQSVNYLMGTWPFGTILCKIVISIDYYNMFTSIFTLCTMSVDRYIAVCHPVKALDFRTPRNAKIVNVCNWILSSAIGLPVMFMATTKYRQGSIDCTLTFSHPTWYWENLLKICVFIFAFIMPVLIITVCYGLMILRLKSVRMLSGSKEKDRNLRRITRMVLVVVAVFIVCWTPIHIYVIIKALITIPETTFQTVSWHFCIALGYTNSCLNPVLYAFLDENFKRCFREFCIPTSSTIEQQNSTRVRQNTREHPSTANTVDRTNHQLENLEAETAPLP
Delta-type opioid receptor (Rattus norvegicus, UniProt P33533), sequence (P33533 whole entry): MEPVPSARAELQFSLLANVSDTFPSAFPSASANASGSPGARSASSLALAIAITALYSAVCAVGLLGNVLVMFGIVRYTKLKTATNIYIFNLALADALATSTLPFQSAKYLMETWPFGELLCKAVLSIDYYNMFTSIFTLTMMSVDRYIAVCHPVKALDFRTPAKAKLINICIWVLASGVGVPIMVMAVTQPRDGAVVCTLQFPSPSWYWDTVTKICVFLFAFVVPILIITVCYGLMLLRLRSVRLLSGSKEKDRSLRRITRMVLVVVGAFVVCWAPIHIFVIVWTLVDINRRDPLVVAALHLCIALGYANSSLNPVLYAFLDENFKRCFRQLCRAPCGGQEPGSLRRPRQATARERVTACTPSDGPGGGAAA
Mu-type opioid receptor (Cavia porcellus, UniProt P97266), sequence (P97266 whole entry): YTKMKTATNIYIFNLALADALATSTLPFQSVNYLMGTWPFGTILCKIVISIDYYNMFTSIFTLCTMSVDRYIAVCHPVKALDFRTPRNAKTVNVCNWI

SMILES | Ki (Mu-type opioid receptor [1]) | Ratio [2] | Ki [3] | IC50 (Mu-type opioid receptor [4]) | IC50 [5] | Activity (Mus musculus [6]) | Activity (Mus musculus [7]) | Activity (Mus musculus [8]) | Activity (Mus musculus [9]) | Activity (Mus musculus [10]) | Activity (Mus musculus [11])
Cc1nc(CCNC(=O)C(N)Cc2ccc(O)cc2)c(=O)[nH]c1CCNC(=O)C(N)Cc1ccc(O)cc1 (stereo not given) | 309 nM | 9.4 | 2900 nM | – | – | – | – | – | – | – | –
Cc1nc(CNC(=O)C(N)Cc2ccc(O)cc2)c(=O)[nH]c1CNC(=O)C(N)Cc1ccc(O)cc1 (stereo not given) | – | 4 | 1830 nM | – | – | – | – | – | – | – | –
Cc1nc(CCCCNC(=O)C(N)Cc2ccc(O)cc2)c(O)nc1CCCCNC(=O)C(N)Cc1ccc(O)cc1 (stereo not given) | 70.2 nM | 31 | 2190 nM | – | – | – | – | – | – | – | –
Cc1nc(CCCNC(=O)C(N)Cc2ccc(O)cc2)c(O)nc1CCCNC(=O)C(N)Cc1ccc(O)cc1 (stereo not given) | 25.7 nM | 17 | 435 nM | – | – | – | – | – | – | – | –
Cc1cc(O)cc(C)c1CC(N)C(=O)NCCCCc1nc(O)c(CCCCNC(=O)C(N)Cc2c(C)cc(O)cc2C)nc1C (stereo not given) | 0.114 nM | 204 | 23.2 nM | 1.9 nM | 41.5 nM | – | – | – | – | – | –
Cc1cc(O)cc(C)c1CC(N)C(=O)NCc1nc(O)c(CNC(=O)C(N)Cc2c(C)cc(O)cc2C)nc1C (stereo not given) | 1.16 nM | 13.5 | 15.7 nM | 1690 nM | > 10000 nM | – | – | – | – | – | –
Cc1cc(O)cc(C)c1CC(N)C(=O)NCCCc1nc(O)c(CCCNC(=O)C(N)Cc2c(C)cc(O)cc2C)nc1C.Cl.Cl (stereo not given) | 0.042 nM | 307 | 13.2 nM | 1.33 nM | > 1000 nM | 0.55 | 0.63 | 0.42 | 0.24 | 21 | 63
Cc1cc(O)cc(C)c1CC(N)C(=O)NCCc1nc(O)c(CCNC(=O)C(N)Cc2c(C)cc(O)cc2C)nc1C (stereo not given) | – | – | 7.26 nM | 12.9 nM | > 10000 nM | – | – | – | – | – | –
